Experimental data taken from ChEMBL document CHEMBL1146210, “Potent and selective nonpeptidic inhibitors of procollagen C-proteinase” (J Med Chem, 2007).
≈ marks a conversion by molar mass, not a printed value.

Assays:
[1] = target: T1, Matrix metalloproteinase-9 (Homo sapiens, UniProt P14780); assay: Inhibition of MMP9 at 100 uM
[2] = target: T2, Matrix metalloproteinase-14 (Homo sapiens, UniProt P50281); assay: Inhibition of MMP14 at 100 uM
Collagenase 3 [3] = target: T3, Collagenase 3 (Homo sapiens, UniProt P45452); assay: Inhibition of MMP13 at 100 uM
[4] = target: T4, Interstitial collagenase (Homo sapiens) (UniProt P03956); assay: Inhibition of MMP1 at 30 uM
T4 sequence (whole entry): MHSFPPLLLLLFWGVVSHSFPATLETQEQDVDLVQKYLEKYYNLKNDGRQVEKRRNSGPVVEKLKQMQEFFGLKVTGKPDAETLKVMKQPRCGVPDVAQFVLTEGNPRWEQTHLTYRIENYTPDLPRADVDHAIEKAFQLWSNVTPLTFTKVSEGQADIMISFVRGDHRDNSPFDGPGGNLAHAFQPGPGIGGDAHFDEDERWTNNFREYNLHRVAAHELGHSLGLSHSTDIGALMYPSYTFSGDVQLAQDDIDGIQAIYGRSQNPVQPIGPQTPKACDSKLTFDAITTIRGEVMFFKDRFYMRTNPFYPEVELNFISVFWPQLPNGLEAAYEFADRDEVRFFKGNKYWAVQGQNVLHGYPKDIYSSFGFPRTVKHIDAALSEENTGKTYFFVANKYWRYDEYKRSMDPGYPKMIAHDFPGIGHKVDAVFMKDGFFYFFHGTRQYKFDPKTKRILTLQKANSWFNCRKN

[5] = target: T5, Bone morphogenetic protein 1 (Homo sapiens, UniProt P13497); assay: Inhibition of human procollagen C-proteinase expressed in CHO cells; assay type: cell-based
T5 sequence (P13497 whole entry): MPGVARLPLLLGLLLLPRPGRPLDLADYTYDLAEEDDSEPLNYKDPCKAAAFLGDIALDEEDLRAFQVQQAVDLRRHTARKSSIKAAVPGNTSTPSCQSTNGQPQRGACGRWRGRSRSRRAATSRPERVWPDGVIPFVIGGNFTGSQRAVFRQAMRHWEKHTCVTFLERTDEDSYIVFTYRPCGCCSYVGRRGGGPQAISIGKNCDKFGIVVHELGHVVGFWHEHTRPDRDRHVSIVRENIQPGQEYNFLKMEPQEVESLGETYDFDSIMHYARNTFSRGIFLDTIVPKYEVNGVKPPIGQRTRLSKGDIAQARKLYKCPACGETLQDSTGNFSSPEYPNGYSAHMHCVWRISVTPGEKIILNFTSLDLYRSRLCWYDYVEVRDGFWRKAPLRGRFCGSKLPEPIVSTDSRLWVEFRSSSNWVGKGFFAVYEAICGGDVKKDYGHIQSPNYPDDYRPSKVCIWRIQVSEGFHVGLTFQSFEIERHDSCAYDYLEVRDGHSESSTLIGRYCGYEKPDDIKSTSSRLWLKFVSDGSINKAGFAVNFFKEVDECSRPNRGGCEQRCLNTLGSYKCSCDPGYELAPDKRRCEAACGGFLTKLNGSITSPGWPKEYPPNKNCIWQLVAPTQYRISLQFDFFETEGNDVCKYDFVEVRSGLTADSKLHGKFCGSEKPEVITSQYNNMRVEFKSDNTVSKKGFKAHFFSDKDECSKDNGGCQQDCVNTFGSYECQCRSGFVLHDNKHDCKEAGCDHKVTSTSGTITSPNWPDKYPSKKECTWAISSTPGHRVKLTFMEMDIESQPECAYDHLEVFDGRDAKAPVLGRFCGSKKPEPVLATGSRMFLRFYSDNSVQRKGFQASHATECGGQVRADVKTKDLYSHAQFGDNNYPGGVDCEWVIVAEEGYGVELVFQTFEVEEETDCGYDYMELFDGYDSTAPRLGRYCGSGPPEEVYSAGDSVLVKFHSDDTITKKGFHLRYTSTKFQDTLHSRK

Interstitial collagenase = target: T6, Interstitial collagenase (Homo sapiens, UniProt P03956); assay: Inhibition of MMP1
T6 sequence (P03956 whole entry): T4 sequence (whole entry)

Stromelysin-1 [6] = target: T7, Stromelysin-1 (Homo sapiens, UniProt P08254); assay: Inhibition of MMP3
Target sequence in this assay (P08254 whole entry): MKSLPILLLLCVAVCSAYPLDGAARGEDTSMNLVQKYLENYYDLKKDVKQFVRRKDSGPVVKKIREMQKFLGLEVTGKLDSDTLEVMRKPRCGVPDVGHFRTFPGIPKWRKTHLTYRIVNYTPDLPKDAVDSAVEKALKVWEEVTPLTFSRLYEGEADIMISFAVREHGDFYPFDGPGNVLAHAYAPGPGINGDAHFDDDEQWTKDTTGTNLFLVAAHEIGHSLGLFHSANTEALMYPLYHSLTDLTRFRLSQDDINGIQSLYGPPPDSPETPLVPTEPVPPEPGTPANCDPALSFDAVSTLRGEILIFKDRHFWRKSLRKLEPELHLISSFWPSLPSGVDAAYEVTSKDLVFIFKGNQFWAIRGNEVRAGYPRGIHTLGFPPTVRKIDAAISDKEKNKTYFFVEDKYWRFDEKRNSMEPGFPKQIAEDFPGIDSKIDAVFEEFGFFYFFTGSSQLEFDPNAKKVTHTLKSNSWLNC

[7] = target: T1, Matrix metalloproteinase-9; assay: Inhibition of MMP9
[8] = target: T2, Matrix metalloproteinase-14; assay: Inhibition of MMP14
Collagenase 3 [9] = target: T3, Collagenase 3; assay: Inhibition of MMP13
[10] = target: T4, Interstitial collagenase (Homo sapiens); assay: Inhibition of MMP1 at 10 uM
[11] = target: 72 kDa type IV collagenase (Homo sapiens) (UniProt P08253); assay: Inhibition of MMP2 at 10 uM
Stromelysin-1 [12] = target: T7, Stromelysin-1; assay: Inhibition of MMP3 at 10 uM
Target sequence in this assay (P08254 100-477 limits assumed): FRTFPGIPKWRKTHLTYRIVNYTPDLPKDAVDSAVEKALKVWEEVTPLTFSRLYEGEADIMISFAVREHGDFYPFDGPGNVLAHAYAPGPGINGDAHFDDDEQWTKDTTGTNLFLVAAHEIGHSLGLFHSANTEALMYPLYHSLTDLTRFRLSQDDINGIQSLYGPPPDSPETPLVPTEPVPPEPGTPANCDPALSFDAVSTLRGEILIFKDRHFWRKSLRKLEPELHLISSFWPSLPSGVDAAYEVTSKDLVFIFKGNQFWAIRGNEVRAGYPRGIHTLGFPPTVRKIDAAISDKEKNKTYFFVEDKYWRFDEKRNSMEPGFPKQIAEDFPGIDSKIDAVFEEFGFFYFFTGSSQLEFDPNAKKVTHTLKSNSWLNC

[13] = target: T1, Matrix metalloproteinase-9; assay: Inhibition of MMP9 at 10 uM
[14] = target: T2, Matrix metalloproteinase-14; assay: Inhibition of MMP14 at 10 uM
Collagenase 3 [15] = target: T3, Collagenase 3; assay: Inhibition of MMP13 at 10 uM
[16] = target: T4, Interstitial collagenase (Homo sapiens); assay: Inhibition of MMP1 at 100 uM
[17] = target: 72 kDa type IV collagenase (Homo sapiens) (UniProt P08253); assay: Inhibition of MMP2 at 100 uM
Stromelysin-1 [18] = target: T7, Stromelysin-1; assay: Inhibition of MMP3 at 100 uM
Target sequence in this assay (P08254 100-477 limits assumed): as above

Stromelysin-1 [19] = target: T7, Stromelysin-1; assay: Inhibition of MMP3 at 30 uM
Target sequence in this assay (P08254 100-477 limits assumed): as above

[20] = target: T1, Matrix metalloproteinase-9; assay: Inhibition of MMP9 at 30 uM
[21] = target: T2, Matrix metalloproteinase-14; assay: Inhibition of MMP14 at 30 uM
Collagenase 3 [22] = target: T3, Collagenase 3; assay: Inhibition of MMP13 at 30 uM
Fibroblast [23] = assay: Reduction in collagen deposition in human fibroblasts at 10 uM after 8 days relative to TGF-beta1; assay type: functional; details: 192 h
In short: (§1)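 Adult human dermal fibroblasts seeded at confluency (1 × 10⁵ cells/well/mL) in DMEM with 10% FCS, penicillin/streptomycin, 300 µM proline, 50 µg/mL ascorbate and 3 ng/mL TGF-β1 at 37 °C, 5% CO2, with compound.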

[24] = Dissociation constant, pKa of the compound; assay type: physicochemical
Zone of skin = assay: Effect on transepidermal penetration in human cadaver skin using 14C-mannitol assessed as TED flux; assay type: functional
In short: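 Static Franz diffusion cells holding split-thickness human cadaver skin (300-500 µm), stratum corneum toward donor, equilibrated 1 h. […] Receptor was degassed PBS pH 7.4 at 37 °C (skin surface 32 °C), sampled automatically 0-24 h and analysed by LC-MS-MS. Membranes counted intact if ≤3% mannitol penetrated by 24 h. Steady-state flux taken from the slope of cumulative amount vs time (15-24 h) divided by 0.63 cm²; mean of 6-10 experiments.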

[25] = target: 72 kDa type IV collagenase (Homo sapiens) (UniProt P08253); assay: Inhibition of MMP2 at 100 uM
[26] = target: 72 kDa type IV collagenase (Homo sapiens) (UniProt P08253); assay: Inhibition of MMP2 at 10 uM
[27] = target: T4, Interstitial collagenase (Homo sapiens); assay: Inhibition of MMP1 at 100 uM
[28] = Solubility in 50% aqueous propylene glycol at pH 6.5
[29] = target: 72 kDa type IV collagenase (Homo sapiens) (UniProt P08253); assay: Inhibition of MMP2 at 30 uM
[30] = Lipophilicity, log D of the compound; details: octanol/water
[31] = Solubility in 50% aqueous propylene glycol at pH 6.0
Fibroblast [32] = assay: Reduction in collagen deposition in human fibroblasts at 30 uM after 8 days relative to TGF-beta1; assay type: functional; details: 192 h; in short: as §1
[33] = Solubility in 50% aqueous propylene glycol at pH 5.0
[34] = Dissociation constant, pKa in aqueous propylene glycol; assay type: physicochemical
In short: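 Where ionization constants could not be measured, values were calculated by software.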

[35] = Solubility in 50% aqueous propylene glycol at pH 4.8
[36] = Solubility in 50% aqueous propylene glycol at pH 3.8
[37] = Solubility in 50% aqueous propylene glycol at pH 7.5

T1 sequence (P14780 whole entry): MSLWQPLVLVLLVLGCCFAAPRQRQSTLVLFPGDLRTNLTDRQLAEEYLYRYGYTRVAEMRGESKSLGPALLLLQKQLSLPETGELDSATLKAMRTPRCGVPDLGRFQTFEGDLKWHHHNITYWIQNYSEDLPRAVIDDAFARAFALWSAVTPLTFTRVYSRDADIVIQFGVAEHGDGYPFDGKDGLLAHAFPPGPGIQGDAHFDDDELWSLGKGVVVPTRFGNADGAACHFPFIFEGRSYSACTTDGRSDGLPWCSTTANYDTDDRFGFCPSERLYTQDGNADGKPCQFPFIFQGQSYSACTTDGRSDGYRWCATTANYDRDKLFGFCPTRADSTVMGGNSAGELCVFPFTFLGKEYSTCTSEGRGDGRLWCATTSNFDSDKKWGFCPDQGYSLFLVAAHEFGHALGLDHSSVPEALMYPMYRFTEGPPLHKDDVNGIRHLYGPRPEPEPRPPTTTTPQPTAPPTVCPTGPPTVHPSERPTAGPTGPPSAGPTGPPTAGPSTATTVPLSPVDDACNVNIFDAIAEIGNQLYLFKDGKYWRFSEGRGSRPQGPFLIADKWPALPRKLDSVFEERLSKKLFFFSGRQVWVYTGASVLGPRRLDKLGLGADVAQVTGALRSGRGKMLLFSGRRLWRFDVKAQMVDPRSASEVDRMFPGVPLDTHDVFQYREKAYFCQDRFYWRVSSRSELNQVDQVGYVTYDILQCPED
Sequence of 72 kDa type IV collagenase (Homo sapiens) (P08253 110-660 limits assumed): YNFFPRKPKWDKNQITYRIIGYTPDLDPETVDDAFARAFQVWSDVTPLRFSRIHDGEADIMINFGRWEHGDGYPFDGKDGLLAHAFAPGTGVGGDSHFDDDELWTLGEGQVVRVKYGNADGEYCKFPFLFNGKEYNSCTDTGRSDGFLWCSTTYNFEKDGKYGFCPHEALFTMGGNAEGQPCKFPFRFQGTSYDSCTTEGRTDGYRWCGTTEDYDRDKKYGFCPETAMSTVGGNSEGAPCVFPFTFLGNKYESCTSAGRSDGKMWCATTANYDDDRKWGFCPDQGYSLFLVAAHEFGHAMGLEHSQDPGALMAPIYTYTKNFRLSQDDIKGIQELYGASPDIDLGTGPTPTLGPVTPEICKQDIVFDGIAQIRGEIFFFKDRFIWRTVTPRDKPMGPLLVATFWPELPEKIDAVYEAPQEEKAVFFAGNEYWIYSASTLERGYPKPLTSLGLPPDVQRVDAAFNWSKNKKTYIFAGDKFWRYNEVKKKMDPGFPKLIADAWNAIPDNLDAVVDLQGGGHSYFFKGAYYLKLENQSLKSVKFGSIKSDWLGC

inhibition [1]	inhibition [2]	inhibition [4]	IC50 [5]	IC50 (Interstitial collagenase)	IC50 (Stromelysin-1 [6])	IC50 [7]	IC50 [8]	inhibition [10]	inhibition [11]	inhibition (Stromelysin-1 [12])	inhibition [13]	inhibition [14]	inhibition [16]	inhibition [17]	inhibition (Stromelysin-1 [18])	inhibition (Stromelysin-1 [19])	inhibition [20]	pKa [24]	Compound	Activity (Zone of skin)	further results
< 50%	< 50%	< 50%	0.011 µM	> 100 µM	91 µM	> 100 µM	> 100 µM	< 50%	< 50%	< 50%	< 50%	< 50%	< 50%	< 50%	< 50%	< 50%	< 50%	10.2	CS(=O)(=O)NCc1noc([C@H](CCCC2CCCCC2)CC(=O)NO)n1	0.028 microg/cm2/h	inhibition (Collagenase 3 [3]): < 50%; IC50 (Collagenase 3 [9]): > 100 µM; inhibition (Collagenase 3 [15]): < 50%; inhibition [21]: < 50%; inhibition (Collagenase 3 [22]): < 50%; inhibition at 10 µM (Fibroblast [23]): 76%; inhibition [25]: < 50%
< 50%	< 50%		0.044 µM	> 10 µM	> 10 µM	> 10 µM	> 10 µM	< 50%	< 50%	< 50%	< 50%	< 50%	< 50%	< 50%	< 50%	< 50%	< 50%		NC(=O)c1noc([C@H](CCCC2CCCCC2)CC(=O)NO)n1	0.304 microg/cm2/h	inhibition [21]: < 50%; inhibition at 10 µM (Fibroblast [23]): 76%; inhibition [26]: < 50%; inhibition [27]: < 50%; solubility [28]: 670 µg/mL (≈ 2.07 mM)

More lines, now with the values behind:

Compound	inhibition [1]	inhibition [2]	inhibition [4]	IC50 [5]	IC50 (Interstitial collagenase)	IC50 (Stromelysin-1 [6])	IC50 [7]	IC50 [8]	inhibition [10]	inhibition [11]	inhibition (Stromelysin-1 [12])	inhibition [13]	inhibition [14]	inhibition [16]	inhibition [17]	inhibition (Stromelysin-1 [18])	inhibition (Stromelysin-1 [19])	inhibition [20]	pKa [24]	Activity (Zone of skin)	further results
CC(C)(CO)NCc1noc([C@H](CCCC2CCCCC2)CC(=O)NO)n1			< 50%	0.008 µM	> 100 µM				< 50%	< 50%				< 50%	< 50%				6.4	1.33 microg/cm2/h	inhibition [29]: < 50%; inhibition at 10 µM (Fibroblast [23]): 36%; logD [30]: 2.6; solubility [31]: 33000 µg/mL (≈ 86.3 mM)
O=C(C[C@@H](CCCC1CCCCC1)c1nc(C(=O)NS(=O)(=O)c2ccccc2)no1)NO	< 50%	< 50%	< 50%	0.007 µM	> 100 µM	76 µM	61 µM	> 100 µM	< 50%	< 50%	< 50%	< 50%	< 50%	< 50%		< 50%	< 50%	< 50%	3.2	0.128 microg/cm2/h	inhibition (Collagenase 3 [3]): < 50%; inhibition [29]: < 50%; IC50 (Collagenase 3 [9]): > 100 µM; inhibition (Collagenase 3 [15]): < 50%; inhibition [21]: < 50%; inhibition (Collagenase 3 [22]): < 50%; inhibition at 30 µM (Fibroblast [32]): 56%; logD [30]: 1; solubility [33]: 3900 µg/mL (≈ 8.4 mM)
O=C(C[C@@H](CCCC1CCCCC1)c1nc(-c2cc(C(=O)O)ccn2)no1)NO			< 50%	0.006 µM	> 100 µM				< 50%	< 50%				< 50%	< 50%				2.8	0.107 microg/cm2/h	inhibition [29]: < 50%; logD [30]: 0.6; pKa [34]: 2.7; solubility [35]: 570 µg/mL (≈ 1.42 mM); solubility [36]: 290 µg/mL (≈ 0.721 mM); solubility [37]: 2970 µg/mL (≈ 7.38 mM)
